Key:
Type in all cases: ADME, organism-based
[1] = species on record: Rattus norvegicus; test: The distribution of the 131 I-labeled compound at 30 min was evaluated in rat liver as Percent of injected dose per gram in the organ; conditions: in vivo, 0.5 h
Outline: (§1)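 Male Sprague-Dawley rats (200–300 g, free access to food and water), lightly ether-anesthetized and restrained, received a 0.2 mL saline tail-vein bolus of 10–20 μCi 131I-labeled compound. They were decapitated at the stated time, and organs were excised, weighed and gamma-counted. Percent injected dose was determined against a calibrated external standard made by serial dilution of the injectate. n = 1–4 rats.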

[2] = species on record: Rattus norvegicus; test: The distribution of the 131 I-labeled compound at 5 min was evaluated in rat heart as Percent of injected dose per gram in the organ; conditions: in vivo; outline: as §1
[3] = species on record: Rattus norvegicus; test: The distribution of the 131 I-labeled compound at 30 min was evaluated in rat kidney as Percent of injected dose in the total organ; conditions: in vivo, 0.5 h; outline: as §1
[4] = species on record: Rattus norvegicus; test: Ratio of distribution of the [131I]-labeled compound at 5 min in rat lung over uptake in blood; conditions: other tissue
Outline: (§2)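 Male Sprague-Dawley rats (200–300 g, fed ad libitum), ether-anesthetized, got a tail-vein bolus of 0.2 mL saline containing 10–20 μCi 131I compound and were decapitated at the stated time. Organs were weighed and gamma-counted against a serially diluted external standard. Organ/blood ratio was calculated from % dose per gram of organ. Animal numbers per time point were 1–4.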

[5] = species on record: Rattus norvegicus; test: The distribution of the 131 I-labeled compound at 30 min was evaluated in rat kidney as Percent of injected dose per gram in the organ; conditions: in vivo, 0.5 h; outline: as §1
[6] = species on record: Rattus norvegicus; test: The distribution of the 131 I-labeled compound at 30 min was evaluated in rat lung as Percent of injected dose per gram in the organ; conditions: in vivo, 0.5 h; outline: as §1
[7] = species on record: Rattus norvegicus; test: The distribution of the 131 I-labeled compound at 5 min was evaluated in rat blood as Percent of injected dose per gram in the organ; conditions: in vivo; outline: as §1
[8] = species on record: Rattus norvegicus; test: The distribution of the 131 I-labeled compound at 5 min was evaluated in rat liver as Percent of injected dose in the total organ; conditions: in vivo; outline: as §1
[9] = species on record: Rattus norvegicus; test: The distribution of the 131 I-labeled compound at 30 min was evaluated in rat blood as Percent of injected dose per gram in the organ; conditions: in vivo, 0.5 h; outline: as §1
[10] = species on record: Rattus norvegicus; test: Ratio of distribution of the [131I]-labeled compound at 30 min in rat liver over uptake in blood; conditions: other tissue, 0.5 h; outline: as §2
[11] = species on record: Rattus norvegicus; test: The distribution of the 131 I-labeled compound at 5 min was evaluated in rat liver as Percent of injected dose per gram in the organ; conditions: in vivo; outline: as §1
[12] = species on record: Rattus norvegicus; test: Ratio of distribution of the [131I]-labeled compound at 5 min in rat liver over uptake in blood; conditions: other tissue; outline: as §2
[13] = species on record: Rattus norvegicus; test: Ratio of distribution of the [131I]-labeled compound at 5 min in rat heart over uptake in blood; conditions: other tissue; outline: as §2
[14] = species on record: Rattus norvegicus; test: The distribution of the 131 I-labeled compound at 30 min was evaluated in rat heart as Percent of injected dose per gram in the organ; conditions: in vivo, 0.5 h; outline: as §1
[15] = species on record: Rattus norvegicus; test: The distribution of the 131 I-labeled compound at 5 min was evaluated in rat brain as Percent of injected dose per gram in the organ; conditions: in vivo; outline: as §1
[16] = species on record: Rattus norvegicus; test: The distribution of the 131 I-labeled compound at 30 min was evaluated in rat liver as Percent of injected dose in the total organ; conditions: in vivo, 0.5 h; outline: as §1
[17] = species on record: Rattus norvegicus; test: The distribution of the 131 I-labeled compound at 5 min was evaluated in rat heart as Percent of injected dose in the total organ; conditions: in vivo; outline: as §1
[18] = species on record: Rattus norvegicus; test: Ratio of distribution of the [131I]-labeled compound at 30 min in rat brain over uptake in blood; conditions: 0.5 h; outline: as §2
[19] = species on record: Rattus norvegicus; test: The distribution of the 131 I-labeled compound at 30 min was evaluated in rat heart as Percent of injected dose in the total organ; conditions: in vivo, 0.5 h; outline: as §1
[20] = species on record: Rattus norvegicus; test: The distribution of the 131 I-labeled compound at 30 min was evaluated in rat brain as Percent of injected dose per gram in the organ; conditions: in vivo, 0.5 h; outline: as §1
[21] = species on record: Rattus norvegicus; test: The distribution of the 131 I-labeled compound at 5 min was evaluated in rat brain as Percent of injected dose in the total organ; conditions: in vivo; outline: as §1
[22] = species on record: Rattus norvegicus; test: Ratio of distribution of the [131I]-labeled compound at 30 min in rat lung over uptake in blood; conditions: other tissue, 0.5 h; outline: as §2
[23] = species on record: Rattus norvegicus; test: The distribution of the 131 I-labeled compound at 5 min was evaluated in rat kidney as Percent of injected dose in the total organ; conditions: in vivo; outline: as §1
[24] = species on record: Rattus norvegicus; test: Ratio of distribution of the [131I]-labeled compound at 30 min in rat heart over uptake in blood; conditions: other tissue, 0.5 h; outline: as §2
[25] = species on record: Rattus norvegicus; test: The distribution of the 131 I-labeled compound at 5 min was evaluated in rat lung as Percent of injected dose per gram in the organ; conditions: in vivo; outline: as §1
[26] = species on record: Rattus norvegicus; test: The distribution of the 131 I-labeled compound at 5 min was evaluated in rat kidney as Percent of injected dose per gram in the organ; conditions: in vivo; outline: as §1
[27] = species on record: Rattus norvegicus; test: The distribution of the 131 I-labeled compound at 30 min was evaluated in rat brain as Percent of injected dose in the total organ; conditions: in vivo, 0.5 h; outline: as §1
[28] = species on record: Rattus norvegicus; test: Ratio of distribution of the [131I]-labeled compound at 5 min in rat brain over uptake in blood; outline: as §2
[29] = species on record: Rattus norvegicus; test: Ratio of distribution of the [131I]-labeled compound at 30 min in rat kidney over uptake in blood; conditions: other tissue, 0.5 h; outline: as §2
[30] = species on record: Rattus norvegicus; test: Ratio of distribution of the [131I]-labeled compound at 5 min in rat kidney over uptake in blood; conditions: other tissue; outline: as §2

Compound | Dose [1] [%] | Dose [2] [%] | Ratio [4] | Dose [6] [%] | Dose [7] [%] | Dose [8] [%] | Dose [9] [%] | Ratio [10] | Dose [11] [%] | Ratio [12] | Ratio [13] | Dose [14] [%] | Dose [15] [%] | Dose [16] [%] | Dose [17] [%] | Ratio [18] | Dose [19] [%] | Dose [20] [%] | Dose [21] [%] | Ratio [22] | further results
CCN(CC)C(C)Cc1cc(OC)c(I)cc1OC (centres undefined) | 0.32 | 0.35 | 29 | 1.2 | 0.07 | 6 | 0.06 | 8.1 | 0.46 | 5.5 | 5 | 0.14 | 0.39 | 4.3 | 0.4 | 4.3 | 0.2 | 0.13 | 0.78 | 20 | Dose [3]: 1.1%; Dose [5]: 0.39%; Dose [23]: 1.8%; Ratio [24]: 2.3; Dose [25]: 2%; Dose [26]: 0.69%; Dose [27]: 0.26%; Ratio [28]: 5.6
CNC(C)Cc1cc(OC)c(I)cc1OC (centres undefined) | 1.8 | 0.93 | 42 | 3.2 | 0.14 | 5.3 | 0.28 | 6.4 | 0.76 | 5.4 | 6.6 | 0.53 | 0.57 | 11 | 0.65 | 2.2 | 0.32 | 0.62 | 0.97 | 11.4 | Ratio [24]: 1.9; Dose [25]: 5.9%; Dose [27]: 1%; Ratio [28]: 4.1
COc1cc(CC(C)NC(C)C)c(OC)cc1I (centres undefined) | 1.2 | 1.2 | 31 | 2.8 | 0.25 | 7.2 | 0.23 | 5.2 | 1.1 | 4.4 | 4.8 | 0.44 | 0.66 | 6 | 0.79 | 1.3 | 0.29 | 0.3 | 1.2 | 12 | Ratio [24]: 1.9; Dose [25]: 7.7%; Dose [27]: 0.52%; Ratio [28]: 2.6
COc1cc(CC(C)N(C)C)c(OC)cc1I (centres undefined) | 0.89 | 0.8 | 16 | 1.7 | 0.2 | 16 | 0.11 | 8.1 | 1.1 | 5.5 | 4 | 0.26 | 1.8 | 12 | 1.1 | 5 | 0.28 | 0.55 | 3.4 | 15 | Dose [3]: 2.4%; Ratio [29]: 8.4; Dose [5]: 0.9%; Ratio [30]: 5.5; Dose [23]: 6.8%; Ratio [24]: 2.4; Dose [25]: 3.1%; Dose [26]: 2.4%; Dose [27]: 1.1%; Ratio [28]: 9
COc1cc(CC(C)N(C)C(C)C)c(OC)cc1I (centres undefined) | 0.32 | 0.34 | 1.1 | 0.38 | 0.5 | 10 | 0.53 | 0.6 | 0.76 | 1.6 | 0.68 | 0.19 | 0.12 | 4.6 | 0.39 | 0.09 | 0.24 | 0.05 | 0.23 | 0.72 | Dose [3]: 1.1%; Ratio [29]: 0.72; Dose [5]: 0.38%; Ratio [30]: 1.1; Dose [23]: 1.5%; Ratio [24]: 0.36; Dose [25]: 0.53%; Dose [26]: 0.53%; Dose [27]: 0.1%; Ratio [28]: 0.24
COc1cc(CC(C)NCCCN(C)C)c(OC)cc1I (centres undefined) | 0.55 | 1.8 | 34 | 5.4 | 0.11 | 11 | 0.07 | 7.8 | 0.66 | 6 | 17 | 1.5 | 0.03 | 7.7 | 1.9 | 0.3 | 1.6 | 0.02 | 0.05 | 77 | Dose [3]: 5.7%; Ratio [29]: 29; Dose [5]: 2%; Ratio [30]: 16; Dose [23]: 57%; Ratio [24]: 21; Dose [25]: 3.8%; Dose [26]: 2%; Dose [27]: 0.04%; Ratio [28]: 0.3
COc1cc(CC(C)NCc2ccccc2)c(OC)cc1I (centres undefined) | 0.95 | 1.1 | 69 | 5 | 0.12 | 4 | 0.2 | 4.7 | 0.72 | 6 | 9.2 | 0.5 | 0.64 | 5.4 | 0.77 | 2.5 | 0.34 | 0.5 | 1.1 | 25 | Ratio [24]: 2.5; Dose [25]: 8.3%; Dose [27]: 0.9%; Ratio [28]: 5.3
CCCCCCNC(C)Cc1cc(OC)c(I)cc1OC (centres undefined) | 1.6 | 2.1 | 47 | 4.3 | 0.16 | 4.6 | 0.17 | 9.4 | 0.58 | 5.4 | 13 | 0.36 | 0.37 | 9.4 | 1.5 | 3.4 | 0.25 | 0.57 | 0.63 | 25 | Ratio [24]: 2.1; Dose [25]: 7.5%; Dose [27]: 0.97%; Ratio [28]: 2.3
COc1cc(CC(C)NN)c(OC)cc1I (centres undefined) | 0.29 | 0.46 | 2.4 | 0.26 | 0.36 | 12 | 0.17 | 1.7 | 1.3 | 3.6 | 1.9 | 1.2 | 0.37 | 5 | 0.4 | 0.5 | 0.15 | 0.08 | 0.72 | 1.5 | Dose [3]: 1.5%; Ratio [29]: 4.5; Dose [5]: 0.77%; Ratio [30]: 3.3; Dose [23]: 2.2%; Ratio [24]: 7.1; Dose [25]: 0.87%; Dose [26]: 1.2%; Dose [27]: 0.14%; Ratio [28]: 1

— ChEMBL document CHEMBL1122702, “Radiohalogen-labeled imaging agents. 3. Compounds for measurement of brain blood flow by emission tomography” (J Med Chem, 1984)
